This is an account of results in ChEMBL document CHEMBL4808215, “Discovery of Selective Small-Molecule Inhibitors for the ENL YEATS Domain” (J Med Chem, 2021).

Calls of active or inactive are those of the source. The calls are words filed in the database; no cut-off is given here.

In test [1] the target is YEATS domain-containing protein 4 (GAS41) (Homo sapiens) (UniProt O95619). In words: Stabilization of GAS41 in human MOLM13 cells assessed as inhibition of high temperature-induced GAS41 protein degradation at 20 uM incubated for 5 hrs by cellular thermal shift assay. Particulars: MOLM-13.
Chain of YEATS domain-containing protein 4 (GAS41) (Homo sapiens) (O95619 whole entry, looked up, the tested form may be a part): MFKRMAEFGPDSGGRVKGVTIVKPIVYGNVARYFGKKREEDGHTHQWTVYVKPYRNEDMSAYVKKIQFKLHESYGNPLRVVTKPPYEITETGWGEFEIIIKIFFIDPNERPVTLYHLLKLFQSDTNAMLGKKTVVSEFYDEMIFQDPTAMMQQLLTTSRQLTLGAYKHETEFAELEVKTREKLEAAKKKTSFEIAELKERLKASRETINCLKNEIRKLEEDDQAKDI
Test [2] deals with MOLM-13. In words: Growth inhibition of human MOLM13 cells incubated for 6 days in presence of JQ1 by CellTiter-Glo luminescent cell viability assay. Particulars: MOLM-13, 144 h. (Cellular ATP, detected with luciferase, serves as a proxy for viable cell number.)
For test [3], the target named is YEATS domain-containing protein 4 (GAS41) (Homo sapiens) (UniProt O95619). Nature of the test: Stabilization of GAS41 in human MV4-11 cells assessed as inhibition of high temperature-induced GAS41 protein degradation at 20 uM incubated for 5 hrs by cellular thermal shift assay.
The target of test [4] is T1, Protein ENL (Homo sapiens) (UniProt Q03111).
T1 sequence (whole entry): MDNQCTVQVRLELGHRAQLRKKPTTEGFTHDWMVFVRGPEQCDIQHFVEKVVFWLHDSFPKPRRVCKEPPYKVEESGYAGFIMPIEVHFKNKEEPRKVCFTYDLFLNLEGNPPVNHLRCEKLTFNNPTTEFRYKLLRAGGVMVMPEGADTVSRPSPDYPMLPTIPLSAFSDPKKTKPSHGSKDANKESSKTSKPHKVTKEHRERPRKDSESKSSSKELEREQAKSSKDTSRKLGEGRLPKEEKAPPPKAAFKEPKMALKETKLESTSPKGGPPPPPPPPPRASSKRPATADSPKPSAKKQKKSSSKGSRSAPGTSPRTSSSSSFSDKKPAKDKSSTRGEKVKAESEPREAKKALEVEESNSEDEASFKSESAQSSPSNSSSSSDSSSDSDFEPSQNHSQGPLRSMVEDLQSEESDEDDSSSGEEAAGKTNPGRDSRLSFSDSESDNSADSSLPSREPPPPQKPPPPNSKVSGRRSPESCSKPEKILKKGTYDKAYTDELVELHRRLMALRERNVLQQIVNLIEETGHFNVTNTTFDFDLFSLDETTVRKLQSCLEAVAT
Nature of the test: Stabilization of ENL in human MOLM13 cells assessed as inhibition of high temperature-induced ENL protein degradation at 20 uM incubated for 5 hrs by cellular thermal shift assay. It counts as cell-based. The note with it: MOLM-13. In outline: (§1)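 Cells (MOLM13, MV4;11 or HeLa) were treated with 20 μM compound or DMSO for 5 h, washed with PBS and resuspended in PBS with protease inhibitors, about 3 million cells per aliquot. Aliquots were heated 3 min at the indicated temperatures, then held 2 min at room temperature. Lysis was by NP40/glycerol/DTT buffer and three freeze-thaw cycles, followed by a 13,000 rpm spin at 4 °C. Soluble ENL, GAS41 or AF9 in supernatants was measured by western blot with β-actin loading control.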

Test [5] deals with MOLM-13. Nature of the test: Growth inhibition of human MOLM-13 cells incubated for 6 days by CellTiter-Glo luminescent cell viability assay. The note with it: MOLM-13, 144 h.
The target in test [6] is T1, Protein ENL (Homo sapiens). Nature of the test: Inhibition of human His-ENL YEATS domain and biotinylated H3K9ac peptide interaction at 5 uM by AlphaScreen assay. For orientation: Alpha assays give light when donor and acceptor beads are brought close together.
Test [7] deals with MV4-11. Nature of the test: Growth inhibition of human MV4-11 cells at 2.5 to 50 uM incubated for 3 days by CellTiter-Glo luminescent cell viability assay relative to control. In kind it is functional, cell-based. The note with it: dose 2.5-50 µM, time 3.0 day. In short, it runs like this: (§2)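 MOLM13 and MV4;11 were grown in RPMI-1640 + 10% FBS, U2OS in DMEM + 10% FBS. Treatment with DMSO or compound for 3 days. Viability read by CellTiter-Glo luminescence and expressed as % of DMSO-treated cells. Mean ± SEM, n = 3.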

For test [8], the system named is U2OS. Nature of the test: Growth inhibition of ENL-independent human U2OS cells at 50 uM incubated for 3 days by CellTiter-Glo luminescent cell viability assay relative to control. In kind it is functional, cell-based. The note with it: time 3.0 day. In outline:
as §2

Test [9] deals with T2, Protein AF-9 (Homo sapiens) (UniProt P42568).
T2 sequence (whole entry): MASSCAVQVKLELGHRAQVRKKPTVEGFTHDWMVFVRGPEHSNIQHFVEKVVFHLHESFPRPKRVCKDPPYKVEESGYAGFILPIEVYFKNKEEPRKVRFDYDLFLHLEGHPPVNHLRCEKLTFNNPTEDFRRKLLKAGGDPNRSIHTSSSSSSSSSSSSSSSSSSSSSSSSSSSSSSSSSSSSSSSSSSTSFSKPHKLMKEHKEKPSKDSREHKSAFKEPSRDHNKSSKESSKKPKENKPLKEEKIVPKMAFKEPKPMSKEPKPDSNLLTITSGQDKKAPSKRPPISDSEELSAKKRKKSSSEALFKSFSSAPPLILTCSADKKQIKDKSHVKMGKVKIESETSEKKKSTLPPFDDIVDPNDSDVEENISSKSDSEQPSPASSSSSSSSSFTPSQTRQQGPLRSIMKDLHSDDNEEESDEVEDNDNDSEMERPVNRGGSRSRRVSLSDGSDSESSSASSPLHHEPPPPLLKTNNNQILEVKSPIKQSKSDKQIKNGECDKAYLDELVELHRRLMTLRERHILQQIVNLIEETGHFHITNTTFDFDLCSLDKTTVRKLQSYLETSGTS
In words: Stabilization of AF9 in human HeLa cells assessed as inhibition of high temperature-induced AF9 protein degradation at 20 uM incubated for 5 hrs by cellular thermal shift assay. It counts as cell-based. In short, it runs like this: as §1

Test [10] has as its system MOLM-13. Nature of the test: Growth inhibition of human MOLM13 cells at 10 uM incubated for 3 days by CellTiter-Glo luminescent cell viability assay relative to control. It counts as functional. Particulars: MOLM-13, 72 h, time 3 day, read-out: GI. In short, it runs like this: as §2
The target in test [11] is T1, Protein ENL (Homo sapiens). In words: Stabilization of ENL in human MV4-11 cells assessed as inhibition of high temperature-induced ENL protein degradation at 20 uM incubated for 5 hrs by cellular thermal shift assay. In kind it is cell-based. In short, it runs like this:
as §1

For test [12], the target named is T3, Protein ENL (Homo sapiens, UniProt Q03111).
T3 sequence (Q03111 whole entry): T1 sequence (whole entry)
In words: Inhibition of human His-ENL YEATS domain and biotinylated H3K9ac peptide interaction by AlphaScreen assay.

Test [13] addresses T2, Protein AF-9 (Homo sapiens). In words: Inhibition of human His-AF9 YEATS domain and biotinylated H3K9ac peptide interaction at 20 uM by AlphaScreen assay.
For test [14], the system named is MOLM-13. In words: Growth inhibition of human MOLM13 cells at 5 uM incubated for 3 days by CellTiter-Glo luminescent cell viability assay relative to control. It counts as functional. The note with it: MOLM-13, 72 h, time 3 day, read-out: GI. In short, it runs like this:
as §2

Test [15] addresses YEATS domain-containing protein 4 (Homo sapiens, UniProt O95619). In words: Inhibition of human His-GAS41 YEATS domain and biotinylated H3K27ac peptide interaction by AlphaScreen assay. In outline: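 His-tagged YEATS domains were expressed in E. coli Rosetta-2 (DE3) pLysS and purified on Ni-NTA. Partners were biotinylated peptide on streptavidin donor and Ni2+-chelate acceptor beads: AF9 30 nM with H3K9ac, GAS41 100 nM with H3K27ac, YEATS2 100 nM with H3K27cr. Peptides at 30 nM, buffer 50 mM HEPES pH 7.4, 100 mM NaCl, 0.1% BSA, 0.05% CHAPS. Thirteen-point 3-fold series from 54 μM to 0.1 nM, 4–6 replicates, signal normalised to no-compound control, four-parameter fit.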

Chain of YEATS domain-containing protein 4 (O95619 whole entry, the tested form may be a part): as the sequence (O95619 whole entry, looked up, the tested form may be a part) above

Consider `CN(C)Cc1ccc(CNC(=O)c2ccc3nncn3c2)cc1`, for which the outcome in [1], in test [3] and in [9] was inactive. Besides, the GI50 (usually the concentration giving 50% growth inhibition) in test [2] came out at 1.34 µM; in test [5], 3.64 µM. Besides, the outcome in test [4] and in test [11] was Active. Moreover, the inhibition result in [6] and in test [13] was “Active” each time. In addition, the “growth inhibition (GI)” value in [7] was “Active”. Moreover, the “growth inhibition (GI)” value in [8] was “inactive”. In addition, in test [10], the inhibition of growth at 10 µM was determined as 80%. The IC50 (commonly the midpoint of a concentration-inhibition curve) is 0.621 µM in [12] and > 54 µM in [15]. Besides, the inhibition of growth at 5 µM in [14] was determined as 40%.
